Laboratory results taken from ChEMBL document CHEMBL4364271, “Unveiling the Importance of Amide Protons in CSP:ComD Interactions in Streptococcus pneumoniae” (ACS Med Chem Lett, 2019).
The source made the active and inactive calls. The rule behind the calls is not given here. Non-standard residues stand in square brackets, D forms with d. Residues, ends and D or L forms follow the SMILES beside them. NMeR = CN[C@@H](CCCNC(=N)N)C(=O)O; NMeF = CN[C@@H](Cc1ccccc1)C(=O)O; NMeI = CC[C@H](C)[C@H](NC)C(=O)O; NMeD = CN[C@@H](CC(=O)O)C(=O)O; NMeL = CN[C@@H](CC(C)C)C(=O)O; NMeS = CN[C@@H](CO)C(=O)O

Tests used:
[1] = Metabolic stability in aqueous ammonium carbonate solution assessed as trypsin/chymotrypsin (unknown origin)-mediated drug degradation by measuring half life at 0.05 ug/ml incubated in shaking conditions in presence of trypsin/chymotrpsin and measured for 48 hrs by RP-HPLC analysis; format: ADME; details: human
[2] = Antagonist activity at ComD1 receptor in Streptococcus pneumoniae D39 harboring pcomX/lacZ reporter gene assessed as inhibiton of CSP1-stimulated maximum signal preincubated for 30 mins followed by 50 nM CSP1 addition by ONPG based beta-galactosidase assay
In short: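 Comx-lacZ β-gal reporter inhibition in D39 (ComD1, CSP1 50 nM) or TIGR4 (ComD2, CSP2 250 nM). Peptides tested over a range of concentrations against the stimulating CSP. Miller units normalized to CSP alone. IC50 given with 95% confidence interval.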

[3] = Metabolic stability in human plasma at 0.33 mM measured for 3 hrs by RP-HPLC analysis; format: ADME, cell-free; details: 330 µM
[4] = tested on: Streptococcus pneumoniae D39; test: Agonist activity at ComD1 receptor in Streptococcus pneumoniae D39 harboring pcomX/lacZ reporter gene at 10 uM incubated for 30 mins by ONPG based beta-galactosidase assay relative to native CSP1
In short: (§1)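 Single-dose screen of synthetic peptide at 10 μM in wild-type reporter strains (D39 for ComD1, TIGR4 for ComD2) producing their own CSP and carrying lacZ under the comX promoter. β-gal activity in Miller units normalized to native CSP (CSP1 or CSP2, 100%); DMSO 0%. Triplicates over three separate trials.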

[5] = tested on: Streptococcus pneumoniae D39; test: Antagonist activity at ComD1 receptor in Streptococcus pneumoniae D39 harboring pcomX/lacZ reporter gene assessed as inhibiton of CSP1-stimulated maximum signal at 10 uM preincubated for 30 mins followed by 50 nM CSP1 addition by ONPG based beta-galactosidase assay relative to native CSP1
In short: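 Inhibition screen: peptides at 10 μM against CSP1 50 nM (D39, ComD1) or CSP2 250 nM (TIGR4, ComD2), in comX-lacZ reporter strains. β-gal Miller units normalized to CSP alone (100%) and DMSO (0%). Triplicates over three separate trials.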

[6] = tested on: Streptococcus pneumoniae TIGR4; test: Agonist activity at ComD2 receptor in Streptococcus pneumoniae TIGR4 harboring pcomX/lacZ reporter gene at 10 uM incubated for 30 mins by ONPG based beta-galactosidase assay relative to native CSP2; in short: as §1
[7] = Agonist activity at ComD2 receptor in Streptococcus pneumoniae TIGR4 harboring pcomX/lacZ reporter gene incubated for 30 mins by ONPG based beta-galactosidase assay
In short: (§2)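 Dose-response in wild-type lacZ reporter strains (comX promoter; D39 for ComD1, TIGR4 for ComD2) producing native CSP. Peptides tested over a range of concentrations. β-gal read-out (Miller units) normalized to native CSP. EC50 reported with 95% confidence interval.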

[8] = Solubility of the compound in ammonium carbonate solution at pH 8; format: physicochemical; details: buffer
[9] = Agonist activity at ComD1 receptor in Streptococcus pneumoniae D39 harboring pcomX/lacZ reporter gene incubated for 30 mins by ONPG based beta-galactosidase assay; in short: as §2

Compound	half-life at 0.05 ug/ml [1] [h]	IC50 [2] [nM]	Stability [3]	Activity [4]	inhibition [5]	Activity [6]	EC50 [7] [nM]	solubility [8]	EC50 [9] [nM]
CC[C@H](C)[C@H](NC(=O)[C@H](Cc1ccccc1)NC(=O)[C@H](CC(=O)O)NC(=O)[C@H](CCCNC(=N)N)NC(=O)[C@H](Cc1ccccc1)NC(=O)[C@H](Cc1ccccc1)NC(=O)[C@H](CCCCN)NC(=O)[C@H](CO)NC(=O)[C@H](CC(C)C)NC(=O)[C@H](CCCNC(=N)N)NC(=O)[C@H](CCSC)NC(=O)[C@H](C)N)C(=O)N[C@@H](CC(C)C)C(=O)N(C)[C@@H](CCC(N)=O)C(=O)N[C@@H](CCCNC(=N)N)C(=O)N[C@@H](CCCCN)C(=O)N[C@@H](CCCCN)C(=O)O	6	370	Stable						
CC[C@H](C)[C@H](NC(=O)[C@H](Cc1ccccc1)NC(=O)[C@H](CC(=O)O)NC(=O)[C@H](CCCNC(=N)N)NC(=O)[C@H](Cc1ccccc1)NC(=O)[C@H](Cc1ccccc1)NC(=O)[C@H](CCCCN)N(C)C(=O)[C@H](CO)NC(=O)[C@H](CC(C)C)NC(=O)[C@H](CCCNC(=N)N)NC(=O)[C@H](CCSC)NC(=O)[C@H](C)N)C(=O)N[C@@H](CC(C)C)C(=O)N[C@@H](CCC(N)=O)C(=O)N[C@@H](CCCNC(=N)N)C(=O)N[C@@H](CCCCN)C(=O)N[C@@H](CCCCN)C(=O)O	2	48	Unstable						
CC[C@H](C)[C@H](NC(=O)[C@H](CCCNC(=N)N)NC(=O)[C@H](CCSC)NC(=O)[C@@H](N)CCC(=O)O)C(=O)N[C@@H](CO)C(=O)N[C@@H](CCCNC(=N)N)C(=O)N[C@H](C(=O)N[C@H](C(=O)N[C@@H](CC(C)C)C(=O)N(C)[C@@H](CC(=O)O)C(=O)N[C@@H](Cc1ccccc1)C(=O)N[C@@H](CC(C)C)C(=O)N[C@@H](Cc1ccccc1)C(=O)O)[C@@H](C)CC)[C@@H](C)CC (H-EMRISRIIL[NMeD]FLF-OH)				inactive	inactive	> 75%	340	Insoluble	
CC[C@H](C)[C@H](NC(=O)[C@H](CCCNC(=N)N)NC(=O)[C@H](CCSC)NC(=O)[C@@H](N)CCC(=O)O)C(=O)N[C@@H](CO)C(=O)N[C@@H](CCCNC(=N)N)C(=O)N(C)[C@H](C(=O)N[C@H](C(=O)N[C@@H](CC(C)C)C(=O)N[C@@H](CC(=O)O)C(=O)N[C@@H](Cc1ccccc1)C(=O)N[C@@H](CC(C)C)C(=O)N[C@@H](Cc1ccccc1)C(=O)O)[C@@H](C)CC)[C@@H](C)CC (H-EMRISR[NMeI]ILDFLF-OH)				inactive	inactive	> 75%	> 1000	Insoluble	
CC[C@H](C)[C@H](NC(=O)[C@H](CCCNC(=N)N)NC(=O)[C@H](CCSC)NC(=O)[C@@H](N)CCC(=O)O)C(=O)N[C@@H](CO)C(=O)N(C)[C@@H](CCCNC(=N)N)C(=O)N[C@H](C(=O)N[C@H](C(=O)N[C@@H](CC(C)C)C(=O)N[C@@H](CC(=O)O)C(=O)N[C@@H](Cc1ccccc1)C(=O)N[C@@H](CC(C)C)C(=O)N[C@@H](Cc1ccccc1)C(=O)O)[C@@H](C)CC)[C@@H](C)CC (H-EMRIS[NMeR]IILDFLF-OH)				inactive	inactive	> 75%	560	Insoluble	
CC[C@H](C)[C@H](NC(=O)[C@H](CCCNC(=N)N)NC(=O)[C@H](CO)N(C)C(=O)[C@@H](NC(=O)[C@H](CCCNC(=N)N)NC(=O)[C@H](CCSC)NC(=O)[C@@H](N)CCC(=O)O)[C@@H](C)CC)C(=O)N[C@H](C(=O)N[C@@H](CC(C)C)C(=O)N[C@@H](CC(=O)O)C(=O)N[C@@H](Cc1ccccc1)C(=O)N[C@@H](CC(C)C)C(=O)N[C@@H](Cc1ccccc1)C(=O)O)[C@@H](C)CC (H-EMRI[NMeS]RIILDFLF-OH)				inactive	inactive	> 75%	550	Insoluble	
CC[C@H](C)[C@H](NC(=O)[C@H](Cc1ccccc1)NC(=O)[C@H](CC(=O)O)NC(=O)[C@H](CCCNC(=N)N)NC(=O)[C@H](Cc1ccccc1)NC(=O)[C@H](Cc1ccccc1)NC(=O)[C@H](CCCCN)NC(=O)[C@H](CO)NC(=O)[C@H](CC(C)C)NC(=O)[C@H](CCCNC(=N)N)NC(=O)[C@H](CCSC)NC(=O)[C@@H](N)CCC(=O)O)C(=O)N[C@@H](CC(C)C)C(=O)N[C@@H](CCC(N)=O)C(=O)N(C)[C@@H](CCCNC(=N)N)C(=O)O (H-EMRLSKFFRDFILQ[NMeR]-OH)				> 75%		> 75%	> 1000		130
CC[C@H](C)[C@H](NC(=O)[C@H](Cc1ccccc1)NC(=O)[C@H](CC(=O)O)NC(=O)[C@H](CCCNC(=N)N)NC(=O)[C@H](Cc1ccccc1)NC(=O)[C@H](Cc1ccccc1)NC(=O)[C@H](CCCCN)NC(=O)[C@H](CO)NC(=O)[C@H](CC(C)C)NC(=O)[C@H](CCCNC(=N)N)NC(=O)[C@H](CCSC)NC(=O)[C@@H](N)CCC(=O)O)C(=O)N(C)[C@@H](CC(C)C)C(=O)N[C@@H](CCC(N)=O)C(=O)N[C@@H](CCCNC(=N)N)C(=O)O (H-EMRLSKFFRDFI[NMeL]QR-OH)				inactive		inactive			> 1000
CC[C@H](C)[C@H](NC(=O)[C@H](Cc1ccccc1)NC(=O)[C@H](CC(=O)O)N(C)C(=O)[C@H](CCCNC(=N)N)NC(=O)[C@H](Cc1ccccc1)NC(=O)[C@H](Cc1ccccc1)NC(=O)[C@H](CCCCN)NC(=O)[C@H](CO)NC(=O)[C@H](CC(C)C)NC(=O)[C@H](CCCNC(=N)N)NC(=O)[C@H](CCSC)NC(=O)[C@@H](N)CCC(=O)O)C(=O)N[C@@H](CC(C)C)C(=O)N[C@@H](CCC(N)=O)C(=O)N[C@@H](CCCNC(=N)N)C(=O)O (H-EMRLSKFFR[NMeD]FILQR-OH)				inactive		> 75%	> 1000		> 1000
CC[C@H](C)[C@H](NC(=O)[C@H](Cc1ccccc1)NC(=O)[C@H](CC(=O)O)NC(=O)[C@H](CCCNC(=N)N)NC(=O)[C@H](Cc1ccccc1)N(C)C(=O)[C@H](Cc1ccccc1)NC(=O)[C@H](CCCCN)NC(=O)[C@H](CO)NC(=O)[C@H](CC(C)C)NC(=O)[C@H](CCCNC(=N)N)NC(=O)[C@H](CCSC)NC(=O)[C@@H](N)CCC(=O)O)C(=O)N[C@@H](CC(C)C)C(=O)N[C@@H](CCC(N)=O)C(=O)N[C@@H](CCCNC(=N)N)C(=O)O (H-EMRLSKF[NMeF]RDFILQR-OH)				> 75%		inactive			> 1000
CC[C@H](C)[C@H](NC(=O)[C@H](Cc1ccccc1)NC(=O)[C@H](CC(=O)O)NC(=O)[C@H](CCCNC(=N)N)NC(=O)[C@H](Cc1ccccc1)NC(=O)[C@H](Cc1ccccc1)NC(=O)[C@H](CCCCN)NC(=O)[C@H](CO)N(C)C(=O)[C@H](CC(C)C)NC(=O)[C@H](CCCNC(=N)N)NC(=O)[C@H](CCSC)NC(=O)[C@@H](N)CCC(=O)O)C(=O)N[C@@H](CC(C)C)C(=O)N[C@@H](CCC(N)=O)C(=O)N[C@@H](CCCNC(=N)N)C(=O)O (H-EMRL[NMeS]KFFRDFILQR-OH)				> 75%		> 75%	> 1000		280
CC[C@H](C)[C@H](NC(=O)[C@H](CCCNC(=N)N)NC(=O)[C@H](CO)NC(=O)[C@H]([C@@H](C)CC)N(C)C(=O)[C@H](CCCNC(=N)N)NC(=O)[C@H](CCSC)NC(=O)[C@@H](N)CCC(=O)O)C(=O)N[C@H](C(=O)N[C@@H](CC(C)C)C(=O)N[C@@H](CC(=O)O)C(=O)N[C@@H](Cc1ccccc1)C(=O)N[C@@H](CC(C)C)C(=O)N[C@@H](Cc1ccccc1)C(=O)O)[C@@H](C)CC (H-EMR[NMeI]SRIILDFLF-OH)				inactive	inactive	> 75%	> 1000	Insoluble	
CC[C@H](C)[C@H](NC(=O)[C@H](Cc1ccccc1)NC(=O)[C@H](CC(=O)O)NC(=O)[C@H](CCCNC(=N)N)NC(=O)[C@H](Cc1ccccc1)NC(=O)[C@H](Cc1ccccc1)NC(=O)[C@H](CCCCN)NC(=O)[C@H](CO)NC(=O)[C@H](CC(C)C)N(C)C(=O)[C@H](CCCNC(=N)N)NC(=O)[C@H](CCSC)NC(=O)[C@@H](N)CCC(=O)O)C(=O)N[C@@H](CC(C)C)C(=O)N[C@@H](CCC(N)=O)C(=O)N[C@@H](CCCNC(=N)N)C(=O)O (H-EMR[NMeL]SKFFRDFILQR-OH)				> 75%		inactive			280
H-EMRLSKFFRDFILQR-OH	4						> 1000		8.1
